Data: ChEMBL document CHEMBL1821604, “Anticancer activity and cDNA microarray studies of a (RS)-1,2,3,5-tetrahydro-4,1-benzoxazepine-3-yl]-6-chloro-9H-purine, and an acyclic (RS)-O,N-acetalic 6-chloro-7H-purine” (Eur J Med Chem, 2011)

How the values were obtained:
[1] = tested on: MCF7; experiment: Down regulation of PARK2 gene expression in human MCF7 cells at IC50 after 48 hrs by cDNA microarray technique relative to control; assay type: functional
[2] = tested on: HT-29; experiment: Upregulation of NAV1 gene expression in human HT-29 cells at IC50 after 48 hrs by cDNA microarray technique relative to control; assay type: functional
[3] = tested on: MCF7; experiment: Down regulation of THSD2 gene expression in human MCF7 cells at IC50 after 48 hrs by cDNA microarray technique relative to control; assay type: functional
[4] = tested on: HT-29; experiment: Upregulation of PDGFA gene expression in human HT-29 cells at IC50 after 48 hrs by cDNA microarray technique relative to control; assay type: functional
[5] = tested on: HT-29; experiment: Upregulation of CTSZ gene expression in human HT-29 cells at IC50 after 48 hrs by cDNA microarray technique relative to control; assay type: functional
[6] = tested on: MCF7; experiment: Cytotoxicity against human MCF7 cells after 6 days by SRB colorimetric assay; assay type: functional, cell-based; settings: MCF7, 144 h
[7] = tested on: HT-29; experiment: Down regulation of ALB gene expression in human HT-29 cells at IC50 after 48 hrs by cDNA microarray technique relative to control; assay type: functional
Method in brief: (§1)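 8 × 10⁶ cells exposed 48 h to compound at its IC50 concentration; total RNA isolated with trizol/chloroform and RNeasy columns including on-column DNase step; RNA quantified by OD 260/280; DMSO-treated cultures as control.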

[8] = tested on: HT-29; experiment: Down regulation of MOG gene expression in human HT-29 cells at IC50 after 48 hrs by cDNA microarray technique relative to control; assay type: functional
[9] = tested on: MCF7; experiment: Down regulation of BDKRB1 gene expression in human MCF7 cells at IC50 after 48 hrs by cDNA microarray technique relative to control; assay type: functional; method in brief: as §1
[10] = tested on: MCF7; experiment: Upregulation of HMGCS2 gene expression in human MCF7 cells at IC50 after 48 hrs by cDNA microarray technique relative to control; assay type: functional
[11] = tested on: MCF7; experiment: Down regulation of FLJ35954 gene expression in human MCF7 cells at IC50 after 48 hrs by cDNA microarray technique relative to control; assay type: functional
Method in brief: (§2)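 Cells (8 × 10⁶) were cultured in DMEM with 10% heat-inactivated FBS at 37 °C under 5% CO₂. They were exposed for 48 h to compound at its IC₅₀, with DMSO-treated parallel cultures as controls (final DMSO ≤0.1% v/v). Total RNA was isolated by trizol/chloroform phase separation, RNeasy column cleanup and on-column DNase, then quantified by OD260/OD280. Expression was profiled by cDNA microarray relative to control.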

[12] = tested on: HT-29; experiment: Upregulation of YPEL1 gene expression in human HT-29 cells at IC50 after 48 hrs by cDNA microarray technique relative to control; assay type: functional
[13] = tested on: HT-29; experiment: Down regulation of PARK2 gene expression in human HT-29 cells at IC50 after 48 hrs by cDNA microarray technique relative to control; assay type: functional
[14] = tested on: HT-29; experiment: Upregulation of COL3A1 gene expression in human HT-29 cells at IC50 after 48 hrs by cDNA microarray technique relative to control; assay type: functional
[15] = tested on: MCF7; experiment: Upregulation of BTBD12 gene expression in human MCF7 cells at IC50 after 48 hrs by cDNA microarray technique relative to control; assay type: functional
[16] = tested on: HT-29; experiment: Down regulation of NBEA gene expression in human HT-29 cells at IC50 after 48 hrs by cDNA microarray technique relative to control; assay type: functional
[17] = tested on: HT-29; experiment: Upregulation of PMP22 gene expression in human HT-29 cells at IC50 after 48 hrs by cDNA microarray technique relative to control; assay type: functional
[18] = tested on: HT-29; experiment: Down regulation of ADAMTS3 gene expression in human HT-29 cells at IC50 after 48 hrs by cDNA microarray technique relative to control; assay type: functional; method in brief: as §1
[19] = tested on: HT-29; experiment: Down regulation of COL11A1 gene expression in human HT-29 cells at IC50 after 48 hrs by cDNA microarray technique relative to control; assay type: functional; method in brief: as §1
[20] = tested on: HT-29; experiment: Down regulation of HAPLN3 gene expression in human HT-29 cells at IC50 after 48 hrs by cDNA microarray technique relative to control; assay type: functional; method in brief: as §2
[21] = tested on: MCF7; experiment: Upregulation of CALM1 gene expression in human MCF7 cells at IC50 after 48 hrs by cDNA microarray technique relative to control; assay type: functional
[22] = tested on: HT-29; experiment: Upregulation of CDH15 gene expression in human HT-29 cells at IC50 after 48 hrs by cDNA microarray technique relative to control; assay type: functional
[23] = tested on: HT-29; experiment: Down regulation of LOC203427 gene expression in human HT-29 cells at IC50 after 48 hrs by cDNA microarray technique relative to control; assay type: functional
[24] = tested on: MCF7; experiment: Down regulation of TMPRSS6 gene expression in human MCF7 cells at IC50 after 48 hrs by cDNA microarray technique relative to control; assay type: functional
[25] = tested on: HT-29; experiment: Down regulation of SFRS5 gene expression in human HT-29 cells at IC50 after 48 hrs by cDNA microarray technique relative to control; assay type: functional
[26] = tested on: MCF7; experiment: Upregulation of MAGEA2B gene expression in human MCF7 cells at IC50 after 48 hrs by cDNA microarray technique relative to control; assay type: functional
[27] = tested on: HT-29; experiment: Down regulation of ANP32C gene expression in human HT-29 cells at IC50 after 48 hrs by cDNA microarray technique relative to control; assay type: functional; method in brief: as §1
[28] = tested on: MCF7; experiment: Down regulation of OR8A1 gene expression in human MCF7 cells at IC50 after 48 hrs by cDNA microarray technique relative to control; assay type: functional
[29] = tested on: HT-29; experiment: Down regulation of TAF5L gene expression in human HT-29 cells at IC50 after 48 hrs by cDNA microarray technique relative to control; assay type: functional
[30] = tested on: MCF7; experiment: Down regulation of ZNF365 gene expression in human MCF7 cells at IC50 after 48 hrs by cDNA microarray technique relative to control; assay type: functional
[31] = tested on: MCF7; experiment: Down regulation of TSGA10 gene expression in human MCF7 cells at IC50 after 48 hrs by cDNA microarray technique relative to control; assay type: functional
[32] = tested on: HT-29; experiment: Down regulation of HKE2 gene expression in human HT-29 cells at IC50 after 48 hrs by cDNA microarray technique relative to control; assay type: functional; method in brief: as §2
[33] = tested on: HT-29; experiment: Down regulation of TMED9 gene expression in human HT-29 cells at IC50 after 48 hrs by cDNA microarray technique relative to control; assay type: functional
[34] = tested on: MCF7; experiment: Upregulation of SCGB1D2 gene expression in human MCF7 cells at IC50 after 48 hrs by cDNA microarray technique relative to control; assay type: functional
[35] = tested on: HT-29; experiment: Down regulation of STK19 gene expression in human HT-29 cells at IC50 after 48 hrs by cDNA microarray technique relative to control; assay type: functional
[36] = tested on: HT-29; experiment: Down regulation of FLOT1 gene expression in human HT-29 cells at IC50 after 48 hrs by cDNA microarray technique relative to control; assay type: functional; method in brief: as §2
[37] = tested on: MCF7; experiment: Down regulation of TAS2R40 gene expression in human MCF7 cells at IC50 after 48 hrs by cDNA microarray technique relative to control; assay type: functional
[38] = tested on: HT-29; experiment: Down regulation of GK001 gene expression in human HT-29 cells at IC50 after 48 hrs by cDNA microarray technique relative to control; assay type: functional; method in brief: as §2

In the case of `COC(CN(c1ccccc1CO)S(=O)(=O)c1ccccc1[N+](=O)[O-])n1cnc2ncnc(Cl)c21` (racemic), the “fold change (FC)” value [1] is reported as -2.2, the “fold change (FC)” value [2] is reported as 2.06 and the “fold change (FC)” value [3] is reported as -2.28. The “fold change (FC)” value [4] was 2.15, the “fold change (FC)” value [5] was 2.23 and the IC50 [6] was 3.25 µM. The “fold change (FC)” value [7] was -2.32, the “fold change (FC)” value [8] was -2.65 and the “fold change (FC)” value [9] was -2.48. The “fold change (FC)” value [10] was 2.39, the “fold change (FC)” value [11] was -2.06 and the “fold change (FC)” value [12] was 4.71. The “fold change (FC)” value [13] was -2.96, the “fold change (FC)” value [14] was 4.72 and the “fold change (FC)” value [15] was 3.24. The “fold change (FC)” value [16] was -2.89, the “fold change (FC)” value [17] was 2.54 and the “fold change (FC)” value [18] was -2.43. For the same compound, the “fold change (FC)” value [19] was -2.03 and the “fold change (FC)” value [20] was -2.64.
With `O=C(OCC1c2ccccc2-c2ccccc21)N1CC(n2cnc3c(Cl)ncnc32)OCc2ccccc21` (racemic) the “fold change (FC)” value [21] was 2.99, the “fold change (FC)” value [22] was 2.06 and the “fold change (FC)” value [23] was -2.13. The “fold change (FC)” value [24] was -2.03, the “fold change (FC)” value [25] was -2.06 and the “fold change (FC)” value [26] was 2.53. For the same compound, the “fold change (FC)” value [27] was -2.81, the “fold change (FC)” value [28] was -3.03 and the “fold change (FC)” value [29] was -2.18. For the same compound, the “fold change (FC)” value [30] was 2, the “fold change (FC)” value [31] was -3.3 and the “fold change (FC)” value [32] was -2. The “fold change (FC)” value [33] was -3.95, the “fold change (FC)” value [34] was 6.02 and the “fold change (FC)” value [35] was -2.34. For the same compound, the “fold change (FC)” value [36] was -2.19, the “fold change (FC)” value [37] was -2.85 and the “fold change (FC)” value [38] was -2.03.
